Hit rate of the full screen: of about 360,000 compounds, about 3,600 (1%) were called active.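 Rule for the calls: active = activation above the mean activation of all test compounds in the run plus 3 SD (cut at about 38% in these data); inactive = the rest.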 This excerpt belongs to a sample that is enriched for actives.

Chain of Trace amine-associated receptor 1 (Homo sapiens) (Q96RJ0 whole entry, looked up): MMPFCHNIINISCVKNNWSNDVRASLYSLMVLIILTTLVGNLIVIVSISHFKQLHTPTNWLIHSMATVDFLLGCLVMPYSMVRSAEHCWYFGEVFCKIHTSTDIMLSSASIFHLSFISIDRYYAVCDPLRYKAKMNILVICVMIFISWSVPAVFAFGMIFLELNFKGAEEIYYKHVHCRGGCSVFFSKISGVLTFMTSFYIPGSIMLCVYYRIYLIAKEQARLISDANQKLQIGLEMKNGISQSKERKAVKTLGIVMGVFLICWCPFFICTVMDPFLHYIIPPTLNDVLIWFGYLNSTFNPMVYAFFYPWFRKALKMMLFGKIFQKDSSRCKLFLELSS

The assay addresses Trace amine-associated receptor 1 (Homo sapiens) (UniProt Q96RJ0). Put plainly: human TAAR1 agonists, primary screen, Fluo-8 calcium fluorescence, CHO RD-HGA16 cells (AID 624467). The following applies: CHO RD-HGA16 TAAR1, Fluo-8 calcium fluorescence; at 3 µM; hits give high values; vehicle wells 0%, saturating PEA agonist 100%. The gist of the method: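 System: CHO-derived RD-HGA16 cells with stable Gα16 and human TAAR1 / Times: 17-24 h plating, Fluo-8 75 min 37 °C, 30 min RT / Technique: calcium-sensitive Fluo-8 signal, excitation 470-495, emission 515-575 nm / Measure: % activation relative to PEA EC100 response / Benchmarks: DMSO and PEA EC100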
On to `Cn1c(=O)c(=O)n(C)c2cc(S(=O)(=O)NCCN3CCN(c4ccccc4F)CC3)ccc21`, for which the activation was -1.59% (inactive).
The same measure for `COC(=O)c1[nH]c2cccc(C)c2c1NC(=O)CN1CCCc2ccccc21`: 38.2% (active); for `CCn1cc(CN2CCC(C(=O)Nc3cccc(-c4cccc(Cl)c4)c3)CC2)c(C)n1`: 19.7% (inactive); for `CCC(C)C(CO)NC(=O)/C=C/[C@H]1O[C@@H](n2cnc3c(NC(=O)c4ccccc4)ncnc32)[C@H](O)[C@@H]1O` (stereo not given in full): 2.69% (inactive).
Turning to `Cc1cc(N2CCOCC2)nc2ccc(NC(=S)N3CCN(Cc4ccccc4)CC3)cc12`, the activation was 7.44% (inactive).
As to `Cc1ccc(Cl)c(OCC(=O)N2CCc3ccccc3C2)c1`, the activation was 0.5% (inactive).
With `N#CCSc1ccccc1NC(=O)CN1C(=O)NC(CCc2ccccc2)C1=O` (stereo not given), the activation was 4.54% (inactive).
Turning to `Cc1ccc(NC(=O)CC2C(=O)N(Cc3ccccc3)C(=S)N2NC(=O)c2cccc(F)c2)c(C)c1` (stereo not given), the activation is 9.32% (inactive).
The same measure for `CC(NC(=O)c1cc(-c2ccccc2)on1)c1ccccc1` (stereo not given): 52% (active); for `COc1ccc(C2/C=C\CN(CC(C)C)CC(=O)N2Cc2ccc(F)cc2)cc1` (stereo not given): -1.75% (inactive).
As for `Cc1cc2c(nc1C)CCCN2C`, the activation is 0.42% (inactive).
The same measure for `CCOC(=O)/C=C/c1ccccc1O`: 0.06% (inactive).
Consider `CCc1ccc(-c2nn(-c3ccccc3C)cc2C(=O)N2CCN(C3CCS(=O)(=O)C3)CC2)cc1` (stereo not given), for which the activation was 1.27% (inactive).
As for `Cn1nccc1NC(=O)CC(CC(=O)O)c1ccccc1` (stereo not given), the activation is 1.46% (inactive).
Then `OC[C@H]1O[C@@H](c2nc(-c3nc(-c4ccc(F)cc4)no3)cs2)[C@H](O)[C@@H](O)[C@H]1O`, with 0.88% (inactive); and `O=C(NCc1ccccc1)[C@H]1CCCN1C(=O)[C@H]1CCCN1C(=O)c1cc(F)cc(F)c1`, with -0.16% (inactive).
The same measure for `CC1(C)OC(=O)C2=C(CC(CCc3ccccc3)OC2c2ccc(Cl)cc2)O1` (stereo not given): -0.49% (inactive); for `O=C1NC[C@@H](c2ccccc2)OC(=O)[C@H](Cc2ccc(F)cc2)CC/C=C/C[C@H]1CC(=O)N(CCO)Cc1ccccc1`: 42.6% (active); for `CC(=O)C(CC(=O)N1CCCC1)C(=O)Nc1ccc(Cl)cc1` (stereo not given): 7.47% (inactive).
In the case of `CSc1ccc(CCNC(=O)C2CCN(c3nnc(-n4cccc4)s3)CC2)cc1`, the activation is -0.88% (inactive).
`Clc1ccccc1Nc1nc(NCc2cccs2)nc2ccsc12`: the activation is 7.75% (inactive).
Then `Cc1ccccc1C(=O)N[C@H](C(=O)N1CCC[C@H]1C(=O)NCc1ccccc1)C(C)C`, with 1.24% (inactive); and `O=C(Nc1cccc(NC(=O)c2ccc(Br)cc2)c1)c1ccccc1`, with 63.2% (active); and `CCN(CCN(C)C)C(=O)c1ccc2nc(C)c(N(C)C(=O)CCc3ccccc3)n2c1`, with 1.46% (inactive).
Then `Cc1ccc(OC(=O)c2cncc(Br)c2)c(C)c1`, with 6.31% (inactive).
The same measure for `NC1=NC(c2ccc([N+](=O)[O-])cc2)N(c2ccc(F)cc2)C(N)=N1` (stereo not given): 2.32% (inactive); for `Nc1nnn(CC(=O)N/N=C/c2ccccc2)n1`: 43.3% (active).
With `COc1ccc(-c2ccccc2C2Cc3nnccc3CN2C(=O)Nc2ccccc2)cc1` (stereo not given), the activation was -0.83% (inactive).
Then `O=[N+]([O-])c1cccc(S(=O)(=O)NCc2ccccn2)c1`, with 2.02% (inactive).
The same measure for `COc1cccc(CNC(=O)[C@H]2CCCN2C(=O)[C@H]2CCCN2C(=O)c2ccc(F)cc2)c1`: -0.3% (inactive); for `Cc1ccc(CNC(=O)Nc2nnc([C@H]3C[C@H](O)[C@@H](CO)O3)s2)cc1`: 0.94% (inactive).
The same measure for `O=C1NC[C@H](CCCCN2C[C@H](Cc3ccc(O)cc3)N(CC3CCCCC3)C(=O)C2=O)N(CCc2ccccc2)C1=O`: -0.06% (inactive).
Regarding `COC(=O)C1=C(C)N(Cc2ccc(F)cc2)C(=S)NC1c1cccc(Cl)c1` (stereo not given), the activation is -0.89% (inactive).
The same measure for `O=C(NCc1ccccc1)[C@@H]1CCCN1C(=O)[C@H]1CCCN1C(=O)c1cccc(Cl)c1`: -0.12% (inactive); for `CC1CCN(c2c(NCc3ccc(C(=O)NCc4ccccc4)cc3)c(=O)c2=O)CC1`: 0.05% (inactive).
Turning to `O=C(NCCc1ccc(Cl)cc1)C1CCCN1C(=O)NCc1ccccc1` (stereo not given), the activation was -0.77% (inactive).
The same measure for `S=C(NN=C1CCN(Cc2ccccc2)CC1)NC1CCCCC1`: 1.76% (inactive); for `C=CCNC(=O)COc1coc(CN2CCN(Cc3ccccc3)CC2)cc1=O`: 2.55% (inactive); for `O=C(C1CCN(c2nnc(-n3cccc3)s2)CC1)N1CCc2ccccc2C1`: 40.9% (active).
Then `O=C(Nc1nnc([C@H]2C[C@H](O)[C@@H](CO)O2)s1)c1cccc(Cl)c1`, with 2.33% (inactive).
For the compound `NS(=O)(=O)c1ccc(NC(=S)Nc2ccc(Br)c(Cl)c2)cc1`, the activation is 42.6% (active).
The same measure for `Cc1cc2oc(=O)cc(-c3ccccc3)c2c(C)c1-c1ccc(OC(F)(F)F)cc1`: 2.46% (inactive); for `Cc1ccc(C)c(-n2nnnc2SCC(=O)c2c(N)n(C)c(=O)n(C)c2=O)c1`: 2.95% (inactive); for `Cc1nc2c(C(=O)NCc3cccs3)cnn2c(C)c1Cc1ccc(F)cc1`: -1.18% (inactive).
The same measure for `COCCn1c(SC(C)C(=O)NC2CC2)nnc1-c1cccc(C)c1` (stereo not given): 3.19% (inactive).
Then `CN(C)c1ccc(/C=C2\NC(=S)N(Cc3ccccc3)C2=O)cc1`, with 81.4% (active); and `COc1cc(OC)c(NC(=O)C2CCCN2C(=O)OCc2ccccc2)cc1Cl` (stereo not given), with 1.2% (inactive); and `O=C(Nc1n[nH]c(C(F)(F)F)n1)c1cccs1`, with -0.13% (inactive).
In the case of `CC(C)(C)CC(=O)Nc1nc(C(N)Cc2ccc(C(F)(F)F)cc2)cs1` (stereo not given), the activation is 63.4% (active).
The same measure for `O=C(CC1NCCc2ccccc21)Nc1cccc(Cl)c1` (stereo not given): 9.23% (inactive); for `CCCc1c(-c2ccccc2F)ncn1Cc1ccccc1OC`: 5.04% (inactive); for `O=C(NCC(c1ccco1)N1CCc2ccccc2C1)c1ccccc1Cl` (stereo not given): 12.4% (inactive).
Then `COc1ccc(CCNC(=O)COC(=O)c2cc(=O)c3ccccc3o2)cc1`, with 17.5% (inactive); and `CCCOCC(O)CC(CC)C(=O)NNC(=S)Nc1ccccc1` (stereo not given), with 6.99% (inactive).
Then `COc1ccccc1OC(C)C(=O)Nc1ccc(S(=O)(=O)Nc2nccs2)cc1` (stereo not given), with 3.3% (inactive); and `Cc1ccccc1NC(=S)NC(=O)Cc1ccc(Cl)cc1`, with 82.3% (active).
Regarding `CCCC1CCC(=NNC(=S)NCCc2ccccc2)CC1` (stereo not given), the activation is 54.9% (active).
The same measure for `CN(c1cccc(NC(=O)Nc2ccc(Cl)cc2)c1)S(C)(=O)=O`: 46.9% (active); for `C=CCN=C1NC(c2ccccc2)C(C(=O)OC)=C(C)N1Cc1ccc(C(F)(F)F)cc1` (stereo not given): 26.7% (inactive); for `C[C@@H](CN1C2=NC[C@@H](Cc3ccccc3)N2C[C@H]1Cc1ccc(O)cc1)NC(=O)CCC1CCCCC1`: -0.01% (inactive).
The same measure for `COc1ccccc1CNS(=O)(=O)c1c(C)[nH]c(C)c1C(=O)N1CCCCC1`: 0.59% (inactive); for `Cc1ccn2c(=O)c(C(=O)NCCC3=CCCCC3)c(O)nc2c1`: 75.2% (active); for `Cc1onc(-c2ccccc2)c1C(=O)N1CCN(S(=O)(=O)c2ccccc2C(F)(F)F)CC1`: 0.73% (inactive).
The same measure for `CCO[C@H]1OC(C(=O)N2CCOCC2)=C[C@@H](c2ccc3c(c2)OCO3)[C@@H]1CCCO`: 5.53% (inactive); for `COCCNC(=O)c1cc2c(Br)ccc(Br)c2nc1N`: 0.74% (inactive).
For `CCCCCCc1cc2cc(-c3nnc(-c4cccc(OC)c4)o3)c(=O)oc2cc1O`, the activation is 16.7% (inactive).
The same measure for `CCOc1ccc(OCCSc2nc3ccccc3n2CC(=O)O)cc1`: 3.64% (inactive); for `CC1CN(S(=O)(=O)c2cccc(C(F)(F)F)c2)CN1C(=O)N1CCOCC1` (stereo not given): -1.03% (inactive); for `COc1ccc(CNC(=O)COC(=O)C2=Cc3ccccc3OC2)cc1`: 43.4% (active).
Take `O=C(N[C@H](C(=O)N1CCC[C@H]1C(=O)NCCc1ccccc1Cl)c1ccccc1)c1ccccc1`: the activation was 57.5% (active).
Then `COc1cc(OC)c(N2CC(C(=O)Nc3cc(Cl)ccc3N3CCOCC3)CC2=O)cc1Cl` (stereo not given), with 9.38% (inactive); and `O=C(O)/C=C/c1ccc(S(=O)(=O)N2CCCCCC2)cc1`, with 4.85% (inactive).
As for `Cc1ccc2nc(CN(C)C(=O)[C@@H](Cc3ccccc3)NC(=O)[C@H]3O[C@@H](n4ccc(=O)[nH]c4=O)[C@H](O)[C@@H]3O)[nH]c2c1`, the activation was 1.15% (inactive).
The same measure for `O=C(Cc1ccc(Cl)cc1)NC(=S)Nc1ccccc1O`: 138% (active); for `O=C1CC(C(F)(F)C(F)(F)C(F)(F)C(F)(F)F)=Nc2ccccc2N1`: -0.77% (inactive); for `C=CC[C@]12C[C@@]3(O[C@H](c4ccc(C(F)(F)F)cc4)N=C3C[C@H](c3ccc(OC)cc3)[C@H]1C)N(C1CCN(Cc3ccccc3)CC1)C2=O`: 0.44% (inactive).
The same measure for `COC(=O)C1=C(C)N(Cc2cccc(C(F)(F)F)c2)C(=NCc2ccccc2)NC1c1ccc(Cl)cc1` (stereo not given): 19.1% (inactive); for `O=C(NCCc1ccccc1)C(=O)NCC1OCCN1S(=O)(=O)c1cccs1` (stereo not given): 56.5% (active); for `CCCCN1C(=O)C(C)=C(C)C1OCCc1ccc(OC)c(OC)c1` (stereo not given): 2.56% (inactive).
Then `COC(=O)[C@]12C[C@H](CC(=O)NCc3ccc(OC)c(OC)c3)C(=O)N(Cc3ccccc3)C1=C[C@H](C(C)C)O[C@@H]2C1CC1`, with -0.82% (inactive); and `COc1cccc(CN(C)C(=O)CC[C@H]2O[C@@H](n3cnc4c(NC(=O)c5ccccc5)ncnc43)[C@H](O)[C@@H]2O)c1`, with 0.18% (inactive).
As to `COC(=O)[C@]12C[C@H](CC(=O)N3CCN(C(=O)C4CC4)CC3)C(=O)N(Cc3ccc4c(c3)OCO4)C1=C[C@H](C(C)(C)C)O[C@@H]2C`, the activation was 1.35% (inactive).
Then `CCCCOCC1CN(CCCC)S(=O)(=O)c2c(Oc3ccc(F)cc3)cccc2O1` (stereo not given), with 1.51% (inactive); and `COc1ccc(NC(=O)COC(=O)Cn2c(C)nc3ccccc32)cc1OC`, with 8.05% (inactive); and `COc1ccc(-n2cc(CNC3CCOCC3)c(-c3cccc(F)c3)n2)cc1`, with 7.84% (inactive).
For the compound `CSc1ccc(-c2c(C#N)c(N)nc3c2c(C)nn3-c2ccccc2)cc1`, the activation is 8.14% (inactive).
The same measure for `O=C(Nc1cccc(-c2cccc(Cl)c2)c1)C1CCN(C2CCC2)CC1`: 45.3% (active); for `O=C(Cn1nc(C(=O)O)c2ccccc2c1=O)Nc1ccc(F)cc1`: 6.51% (inactive); for `COc1ccc(C(CNC(=O)c2ccc(NS(=O)(=O)c3ccc(F)c(C)c3)cc2)N(C)C)cc1` (stereo not given): 3.7% (inactive).
Then `C=CCN1CN(S(=O)(=O)c2ccc(OC)cc2)c2nc3ccccc3nc21`, with 2.16% (inactive).

The values are drawn from PubChem BioAssay AID624467 (The Scripps Research Institute Molecular Screening Center, 2012).
